Assay results published in paper PMC2638642 (Toxicological Sciences, 2008).

Tests used:
BALB/c mice [1] = assay: Serum clinical chemistry, 7-day toxicity study; type: in vivo; conditions: for BUN change: 3 mice per group
In short: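 Groups of six female BALB/c mice were dosed iv or ip with the test compound at 50, 200 or 400 mg/kg once daily for 7 days; controls got 0.9% saline by the same route. Retro-orbital blood was taken from three randomly selected mice per group on day 3 (before the third dose) and day 8 (before sacrifice). Serum BUN, ALP and GGT were measured by an outside veterinary laboratory.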

Toxicokinetic = type: in vivo, BALB/c mice
In short: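 Female BALB/c mice (12/group) got vancomycin iv or ip at 50, 200 or 400 mg/kg. Retro-orbital EDTA plasma came from three mice per time point, 0.083–24 h after doses 1 and 7. Plasma went through SPE with a tinidazole internal standard, eluted in acetonitrile:KH2PO4 pH 4, then gradient LC; calibration by 1/y-weighted regression of peak-area ratio. Noncompartmental analysis; F = (AUCip/AUCiv)×(Doseiv/Doseip).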

[2] = after iv administration in human; ref Palmer-Toy, 2000; Rybak, 2006; cited from earlier work
BALB/c mice [3] = assay: Histopathology, 7-day toxicity study; type: in vivo
[4] = high-dose treatment, day 8, serum

CN[C@H](CC(C)C)C(=O)N[C@H]1C(=O)N[C@@H](CC(N)=O)C(=O)N[C@H]2C(=O)N[C@H]3C(=O)N[C@H](C(=O)N[C@H](C(=O)O)c4cc(O)cc(O)c4-c4cc3ccc4O)[C@H](O)c3ccc(c(Cl)c3)Oc3cc2cc(c3O[C@@H]2O[C@H](CO)[C@@H](O)[C@H](O)[C@H]2O[C@H]2C[C@](C)(N)[C@H](O)[C@H](C)O2)Oc2ccc(cc2Cl)[C@H]1O [vancomycin]
CRE (serum creatinine) levels (BALB/c mice [1]; 50, 200, 400 mg/kg/day iv or ip x7): not significantly affected | BUN change (BALB/c mice [1]; high-dose (400 mg/kg/day x7) ip, day 8, serum): trend toward increased BUN values | BUN change (BALB/c mice [1]; high-dose (400 mg/kg/day x7) iv, day 8, serum): statistically significant increase | alkaline phosphatase (ALP) (BALB/c mice [1]; [4]): affected | gamma-glutamyl transferase (GGT) (BALB/c mice [1]; [4]): affected | AUC^0→∞ after iv relative to ip administration (iv higher) (Toxicokinetic; BALB/c mice, 200 mg/kg): 1.7 fold | difference in Cmax value between iv and ip administration (iv higher) (Toxicokinetic; BALB/c mice, 200 mg/kg, after seven doses): 3.4 fold | clinical condition of animals in TK study (Toxicokinetic; iv high-dose group (400 mg/kg), some animals): moribund or dead | Cmax in human (also therapeutic range) [2]: 20 to 50 µg/mL | primary histopathological finding in kidneys (BALB/c mice [3]; 400 mg/kg/day either iv or ip x7, day 8, H&E): proximal tubular necrosis | inflammatory cell infiltration into the affected renal tissue (BALB/c mice [3]; 400 mg/kg/day iv or ip x7, day 8, H&E): minimal | signs of toxicity in clinical chemistry and histopathology assessments (BALB/c mice [3]; iv-200 (200 mg/kg/day iv x7)): did not exhibit signs of toxicity
